Data reported in ChEMBL document CHEMBL4477201, “Imidazopyridine and Pyrazolopiperidine Derivatives as Novel Inhibitors of Serine Palmitoyl Transferase” (J Med Chem, 2016).
Calls of active or inactive are those of the source. No cut-off for these calls is given here.

What was measured:
[1] = AUC (0 to 24 hrs) in Sprague-Dawley rat at 3 mg/kg,po; format: ADME, organism-based; parameters: time < 24 hr, dose 3 mg/kg, route oral; details: in vivo
Method in brief: (§1)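 Single dose to fasted male Sprague Dawley rats, IV at 1 mg/kg or oral at 3 mg/kg. Plasma levels followed to derive AUC0-24hr, Cmax, half-life, Vdss and oral bioavailability.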

[2] = Cmax in Sprague-Dawley rat at 3 mg/kg,po; format: ADME, organism-based; parameters: dose 3 mg/kg, route oral; details: in vivo; method in brief: as §1
Mus musculus [3] = assay: Reduction in plasma C18:0 ceramide level in diet-induced obese C57BL6 mouse at 1 to 60 mg/kg administered daily through oral gavage for 28 days measured 2 hrs post last dose relative to lean control; format: functional, organism-based
Method in brief: (§2)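 DIO mice dosed orally for 28 days, with myriocin as positive control and lean mice as reference. Total and C18:0 plasma ceramides measured 2 h after the final dose.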

[4] = Ratio of drug uptake in diet-induced obese C57Bl/6 mouse liver to serum at 30 mg/kg, po qd for 4 weeks measured 6 hrs post last dose; format: ADME, organism-based
Method in brief: (§3)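 Male DIO mice dosed orally for 4 weeks. Sacrificed 6 h after the last dose. Compound measured in serum (ng/mL) and liver (ng/g), and the liver:serum ratio calculated.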

[5] = Drug uptake in diet-induced obese C57Bl/6 mouse liver at 30 mg/kg, po qd for 4 weeks measured 6 hrs post last dose; format: ADME, organism-based; details: read-out: Drug uptake; method in brief: as §3
Rattus norvegicus [6] = assay: Reduction in total plasma ceramide level in cholic acid/cholesterol-fed Sprague-Dawley rat model of dyslipidemia at 30 to 60 mg/kg administered bid through oral gavage measured after 1 week by FPLC analysis relative to vehicle-treated control; format: functional, organism-based
Method in brief: (§4)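 Sprague Dawley rats fed a cholic acid/cholesterol diet for 14 days, then dosed orally BID for 7 days at five dose levels, n=6. Serum ceramides and VLDL and HDL cholesterol compared with vehicle (dose 0). Mean ± SEM; Dunnett's test, p<0.05.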

[7] = AUC (0 to 24 hrs) in Sprague-Dawley rat at 1 mg/kg, iv; format: ADME, organism-based; parameters: time < 24 hr, dose 1 mg/kg, route intravenous; details: in vivo; method in brief: as §1
Rattus norvegicus [8] = assay: Increase in HDL level in cholic acid/cholesterol-fed Sprague-Dawley rat model of dyslipidemia administered bid through oral gavage measured after 1 week by FPLC analysis relative to vehicle-treated control; format: functional, organism-based; method in brief: as §4
[9] = target: T1, Serine palmitoyltransferase 1 (Homo sapiens, UniProt O15269); assay: (§5) Inhibition of SPT1 in human MCF7 cells assessed as suppression of 14C-serine incorporation into ceramide incubated for 2 hrs in presence of 4-HPR; format: cell-based
T1 sequence (O15269 whole entry): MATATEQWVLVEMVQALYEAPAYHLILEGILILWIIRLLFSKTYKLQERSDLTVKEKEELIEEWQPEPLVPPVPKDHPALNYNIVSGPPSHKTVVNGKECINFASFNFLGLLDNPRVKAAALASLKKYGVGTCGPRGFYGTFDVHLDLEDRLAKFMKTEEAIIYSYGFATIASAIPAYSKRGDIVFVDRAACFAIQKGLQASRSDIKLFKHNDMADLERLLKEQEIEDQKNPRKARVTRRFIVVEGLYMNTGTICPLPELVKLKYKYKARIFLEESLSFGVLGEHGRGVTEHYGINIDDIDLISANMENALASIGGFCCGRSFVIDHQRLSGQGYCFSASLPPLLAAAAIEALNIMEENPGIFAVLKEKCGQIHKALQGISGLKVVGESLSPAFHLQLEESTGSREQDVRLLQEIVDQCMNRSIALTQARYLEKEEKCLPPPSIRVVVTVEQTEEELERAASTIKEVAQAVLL
Method in brief: (§6)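 Human MCF-7 cells incubated 2 h with a range of compound concentrations or DMSO control media. Medium contained 14C-serine plus 25 uM 4-HPR to activate SPT. 14C-serine-labeled ceramide products quantified to give EC50.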

[10] = target: T2, Serine palmitoyltransferase 1 (Homo sapiens) (UniProt O15269); assay: as §5; format: cell-based; method in brief: as §6
T2 sequence (whole entry): T1 sequence (O15269 whole entry)

[11] = Drug uptake in diet-induced obese C57Bl/6 mouse liver at 60 mg/kg, po qd for 4 weeks measured 6 hrs post last dose; format: ADME, organism-based; details: read-out: Drug uptake; method in brief: as §3
[12] = Drug uptake in diet-induced obese C57Bl/6 mouse serum at 3 mg/kg, po qd for 4 weeks measured 6 hrs post last dose; format: ADME, organism-based; details: read-out: Drug uptake; method in brief: as §3
[13] = Ratio of drug uptake in diet-induced obese C57Bl/6 mouse liver to serum at 10 mg/kg, po qd for 4 weeks measured 6 hrs post last dose; format: ADME, organism-based; method in brief: as §3
[14] = Drug uptake in diet-induced obese C57Bl/6 mouse liver at 1 mg/kg, po qd for 4 weeks measured 6 hrs post last dose; format: ADME, organism-based; details: read-out: Drug uptake; method in brief: as §3
[15] = Volume of distribution at steady state in Sprague-Dawley rat at 3 mg/kg,po; format: ADME, organism-based; details: in vivo
Method in brief: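 Male Sprague Dawley rats, fasted, single oral dose of 3 mg/kg. A parallel arm received 1 mg/kg IV. Plasma was sampled for pharmacokinetics over 0-24 hr. Steady-state volume of distribution is reported […], in mL/kg.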

[16] = Drug uptake in diet-induced obese C57Bl/6 mouse liver at 3 mg/kg, po qd for 4 weeks measured 6 hrs post last dose; format: ADME, organism-based; details: read-out: Drug uptake; method in brief: as §3
[17] = Oral bioavailability in Sprague-Dawley rat at 3 mg/kg; format: ADME, organism-based; details: in vivo; method in brief: as §1
Rattus norvegicus [18] = assay: Reduction in vLDL level in cholic acid/cholesterol-fed Sprague-Dawley rat model of dyslipidemia at 60 mg/kg administered bid through oral gavage measured after 1 week by FPLC analysis relative to vehicle-treated control; format: functional, organism-based; method in brief: as §4
[19] = Half life in Sprague-Dawley rat at 3 mg/kg,po; format: ADME, organism-based; details: in vivo; method in brief: as §1
Mus musculus [20] = assay: Reduction in total plasma ceramide level in diet-induced obese C57BL6 mouse administered daily through oral gavage for 28 days measured 2 hrs post last dose relative to lean control; format: functional, organism-based; method in brief: as §2
[21] = Drug uptake in diet-induced obese C57Bl/6 mouse serum at 10 mg/kg, po qd for 4 weeks measured 6 hrs post last dose; format: ADME, organism-based; details: read-out: Drug uptake; method in brief: as §3
[22] = Drug uptake in diet-induced obese C57Bl/6 mouse liver at 10 mg/kg, po qd for 4 weeks measured 6 hrs post last dose; format: ADME, organism-based; details: read-out: Drug uptake; method in brief: as §3
[23] = Volume of distribution at steady state in Sprague-Dawley rat at 1 mg/kg, iv; format: ADME, organism-based; details: in vivo, read-out: Vdss; method in brief: as §1
[24] = Drug uptake in diet-induced obese C57Bl/6 mouse serum at 30 mg/kg, po qd for 4 weeks measured 6 hrs post last dose; format: ADME, organism-based; details: read-out: Drug uptake; method in brief: as §3
[25] = Lipophilicity, log P of compound; format: physicochemical; details: octanol/water
[26] = Drug uptake in diet-induced obese C57Bl/6 mouse serum at 1 mg/kg, po qd for 4 weeks measured 6 hrs post last dose; format: ADME, organism-based; details: read-out: Drug uptake; method in brief: as §3
[27] = Dissociation constant, pKa of the compound; format: physicochemical
[28] = Toxicity in rat assessed as induction of gastric enteropathy during 14 days toxicology study; details: in vivo, 336 h
[29] = Ratio of drug uptake in diet-induced obese C57Bl/6 mouse liver to serum at 1 mg/kg, po qd for 4 weeks measured 6 hrs post last dose; format: ADME, organism-based; method in brief: as §3
Mus musculus [30] = assay: Reduction in serum insulin AUC in diet-induced obese C57BL6 mouse at 1 to 60 mg/kg, po qd for 4 weeks by oral glucose tolerance test relative to lean control; format: functional, organism-based
Method in brief: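 After 4 weeks of oral dosing, DIO mice underwent an oral glucose tolerance test. Insulin and glucose AUC compared with lean mice; trend assessed by ANOVA trend analysis.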

[31] = Cmax in Sprague-Dawley rat at 1 mg/kg, iv; format: ADME, organism-based; parameters: dose 1 mg/kg, route intravenous; details: in vivo; method in brief: as §1
[32] = target: T1, Serine palmitoyltransferase 1; assay: Inhibition of human SPT1 expressed in microsomes of HEK293 cells incubated for 1hr by LC/MS analysis
Method in brief: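 SPT source was a microsomal fraction from HEK293 cells, with serine and palmitoyl coenzyme A as substrates. Formation of 3-ketodeoxysphinganine quantified by LC/MS. Inhibition determined at 10 concentrations per compound to give IC50.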

[33] = Toxicity in diet-induced obese C57Bl/6 mouse assessed as change in food intake at 1 to 60 mg/kg, po qd for 4 weeks; format: organism-based; details: in vivo, 672 h
Method in brief: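 Food intake monitored in DIO mice during 4 weeks of daily oral dosing.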

[34] = Half life in Sprague-Dawley rat at 1 mg/kg, iv; format: ADME, organism-based; details: in vivo; method in brief: as §1
[35] = Fraction unbound in rat; format: ADME
Mus musculus [36] = assay: Reduction in total plasma ceramide level in C57BL6 mouse administered through gavage after 6 hrs by mass spectrometry relative to vehicle-treated control; format: functional
Method in brief: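 Normal C57bl6 mice given a single oral dose at six dose levels, n=3 per group. Plasma collected 6 h post dose. C16:0, C20:0, C22:0, C24:0 and C24:1 ceramides measured by mass spectrometry and summed; total reduction calculated versus vehicle. ED50 derived from the dose-response; mean ± SEM.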

[37] = Ratio of drug uptake in diet-induced obese C57Bl/6 mouse liver to serum at 3 mg/kg, po qd for 4 weeks measured 6 hrs post last dose; format: ADME, organism-based; method in brief: as §3
[38] = Ratio of drug uptake in diet-induced obese C57Bl/6 mouse liver to serum at 60 mg/kg, po qd for 4 weeks measured 6 hrs post last dose; format: ADME, organism-based; method in brief: as §3
[39] = Drug uptake in diet-induced obese C57Bl/6 mouse serum at 60 mg/kg, po qd for 4 weeks measured 6 hrs post last dose; format: ADME, organism-based; details: read-out: Drug uptake; method in brief: as §3
Mus musculus [40] = assay: Reduction in total liver ceramide level in diet-induced obese C57BL6 mouse at 1 to 60 mg/kg administered daily through oral gavage for 28 days measured 6 hrs post last dose relative to lean control; format: functional, organism-based
Method in brief: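 Liver total ceramide levels measured in DIO mice after 4 weeks of oral dosing.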

Mus musculus [41] = assay: Reduction in plasma C18:0 ceramide level in diet-induced obese C57BL6 mouse at 0.5 mg/kg administered daily through oral gavage for 28 days measured 2 hrs post last dose relative to lean control; format: functional, organism-based
Method in brief: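 DIO mice received daily oral doses for 4 weeks as part of a dose-response study. Plasma was sampled 2 h after the final dose. Total and C18:0 plasma ceramides were measured and compared with those of lean control mice. At the end of dosing, the same cohort underwent an oral glucose tolerance test.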

Structure (SMILES): CCCCCCC(=O)c1cc(-c2ccc(CC(=O)O)cc2)c2nccn2c1
- AUC(0-t) at 24 h [1]: 2920 ng·h/mL
- Cmax [2]: 1500 ng/mL
- Activity (Mus musculus [3]): Active
- Kp at 6 h [4]: 10
- concentration at 6 h [5]: 6580 ng/g
- Activity (Rattus norvegicus [6]): Active
- AUC(0-t) at 24 h [7]: 1270 ng·h/mL
- Activity (Rattus norvegicus [8]): Dose-dependent effect
- EC50 [9]: 977 nM
- inhibition [10]: Dose-dependent effect
- concentration at 6 h [11]: 181000 ng/g
- concentration at 6 h [12]: 264 ng/mL
- Kp at 6 h [13]: 8
- concentration at 6 h [14]: 463 ng/g
- Vdss [15]: 1840 mL/kg
- concentration at 6 h [16]: 789 ng/g
- bioavailability [17]: 75%
- Activity (Rattus norvegicus [18]): Active
- half-life [19]: 88.8 min
- Activity (Mus musculus [20]): Dose-dependent effect
- concentration at 6 h [21]: 341 ng/mL
- concentration at 6 h [22]: 2850 ng/g
- Vd [23]: 0.574 L/kg
- concentration at 6 h [24]: 677 ng/mL
- logP [25]: 3.97
- concentration at 6 h [26]: 88 ng/mL
- pKa [27]: 4.73
- Activity [28]: Toxic
- Kp at 6 h [29]: 5
- Activity (Mus musculus [30]): Active
- Cmax [31]: 2540 ng/mL
- IC50 [32]: 5.19 nM
- Activity [33]: Non-Toxic
- half-life [34]: 128 min
- fraction unbound [35]: < 0.02
- Activity (Mus musculus [36]): Dose-dependent effect
- ED50 (Mus musculus [36]; C57BL6, po): 1.04 mg/kg
- Kp at 6 h [37]: 3
- Kp at 6 h [38]: 54
- concentration at 6 h [39]: 3350 ng/mL
- Activity (Mus musculus [40]): Active

Structure (SMILES): CCCCCCC(=O)CCCCCC/C=C/C[C@@H](O)[C@H](O)[C@@](N)(CO)C(=O)O [MYRIOCIN]
- EC50 [9]: 49.5 nM
- Activity (Mus musculus [41]): Active
